Key:
CCRF-CEM [1] = test: Concentration of compound inhibiting Glu138-Lys mutant HIV-1(IIIB) induced cytopathicity in CEM cell culture by 50%; type: functional, cell-based; settings: Homo sapiens
Outline: (§1)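 CEM cells at 4 × 10⁵ per mL infected at ~100 CCID₅₀ per mL of cell suspension, then mixed 1:1 with compound dilutions in microtiter wells. Giant cell formation was scored microscopically after 4 days. EC₅₀ is the concentration inhibiting virus-induced cytopathicity by 50%. Mutant HIV-1(IIIB) RT strains were selected as described previously.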

CCRF-CEM [2] = test: Concentration of compound inhibiting Lys103-Asn mutant HIV-1(IIIB) induced cytopathicity in CEM cell culture by 50%; type: functional, cell-based; settings: Homo sapiens; outline: as §1
CCRF-CEM [3] = test: Concentration of compound inhibiting Tyr181- Cys mutant HIV-1(IIIB) induced cytopathicity in CEM cell culture by 50%; type: functional, cell-based; settings: Homo sapiens; outline: as §1
CCRF-CEM [4] = test: Concentration of compound required to inhibit HIV-1(IIIB) induced cytopathicity in CEM cell culture by 50%; type: functional, cell-based; settings: Homo sapiens
Outline: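 CEM cells at 4 × 10⁵ per mL were infected with HIV-1(III_B) at ∼100 CCID₅₀ per mL and mixed 1:1 with serial compound dilutions. Giant cell formation was scored microscopically after 4 days. EC₅₀ was taken as the concentration giving 50% inhibition of virus-induced cytopathicity.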

CCRF-CEM [5] = test: Concentration of compound required to inhibit HIV-2 (ROD) induced cytopathicity in CEM cell culture by 50%; type: functional, cell-based; settings: Homo sapiens; outline: as §1
MT4 [6] = test: Concentration of compound required to inhibit HIV-1(IIIB) induced cytopathicity in MT-4 cell culture by 50%; type: functional, cell-based; settings: Homo sapiens
Outline: (§2)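 MT-4 cells at 3 × 10⁵ per mL were infected with HIV-1(III_B) or HIV-2(ROD) at ∼100 CCID₅₀ per mL, then mixed 1:1 with compound dilutions. After 4 days, viability was read by the MTT method. EC₅₀ was taken as the concentration giving 50% protection against HIV-induced cytopathicity.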

MT4 [7] = test: Concentration of compound required to inhibit HIV-2 (ROD) induced cytopathicity in MT-4 cell culture by 50%; type: functional, cell-based; settings: Homo sapiens; outline: as §2
[8] = Concentration of compound required to reduce by 50% the number of viable cells in mock infected CEM cell cultures; type: functional; settings: Homo sapiens, CCRF-CEM
Outline: (§3)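 Mock-infected CEM cells (4 × 10⁵ per mL) or MT-4 cells (3 × 10⁵ per mL) were exposed to serial compound dilutions for 4 days. CC₅₀ was the concentration reducing the number of viable cells by 50%.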

MT4 [9] = test: Concentration of compound required to reduce by 50% the number of viable cells in mock infected MT-4 cell cultures; type: functional; settings: Homo sapiens; outline: as §3
[10] = tested on: Human immunodeficiency virus 1; test: Concentration of compound inhibiting Tyr181Cys mutant HIV-1(IIIB) induced cytopathicity in CEM cell culture by 50%; type: functional, organism-based; settings: Human immunodeficiency virus 1, CCRF-CEM; outline: as §1

SMILES | EC50 (CCRF-CEM [1]) [µM] | EC50 (CCRF-CEM [2]) [µM] | EC50 (CCRF-CEM [3]) [µM] | EC50 (CCRF-CEM [4]) [µM] | EC50 (CCRF-CEM [5]) [µM] | EC50 (MT4 [6]) [µM] | EC50 (MT4 [7]) [µM] | CC50 [8] [µM] | CC50 (MT4 [9]) [µM] | EC50 [10] [µM]
Cc1cn([C@@H]2O[C@H](CO[Si](C)(C)C(C)(C)C)[C@@]3(OS(=O)(=O)C=C3N)[C@H]2O[Si](C)(C)C(C)(C)C)c(=O)[nH]c1=O | 4.6 | 0.4 | 3 | 0.06 | > 4 | 0.06 | > 20 | 16 | 14 | 
Cc1cn([C@@H]2O[C@H](CO[Si](C)(C)C(C)(C)C)[C@@]3(NS(=O)(=O)C=C3N)[C@H]2O[Si](C)(C)C(C)(C)C)c(=O)n(C)c1=O | > 10 | 4 |  | 0.22 |  |  |  | 5.8 |  | > 10
Cc1cn([C@@H]2O[C@H](CO[Si](C)(C)C(C)(C)C)[C@]3(C(N)=CS(=O)(=O)N3C)[C@H]2O[Si](C)(C)C(C)(C)C)c(=O)n(C)c1=O |  |  |  | 2.5 | > 250 | 0.66 | > 200 | > 250 | > 200 | > 250
Cc1cn([C@@H]2O[C@H](CO[Si](C)(C)C(C)(C)C)[C@]3(C(N)=CS(=O)(=O)N3C)[C@H]2O[Si](C)(C)C(C)(C)C)c(=O)[nH]c1=O |  |  |  | 3.5 | > 10 | 1.6 | > 20 | 21.6 | 19 | > 10
Cc1cn([C@@H]2O[C@H](CO[Si](C)(C)C(C)(C)C)[C@]3(C(N)=CS(=O)(=O)N3C)[C@H]2O[Si](C)(C)C(C)(C)C)c(=O)n(C(=O)OC(C)(C)C)c1=O |  |  |  | 3.5 | > 10 | 1.8 | > 20 | 20.6 | 20 | > 10
CCn1c(=O)c(C)cn([C@@H]2O[C@H](CO[Si](C)(C)C(C)(C)C)[C@@]3(NS(=O)(=O)C=C3N)[C@H]2O[Si](C)(C)C(C)(C)C)c1=O | > 2 | > 2 |  | 0.31 |  |  |  | 4.9 |  | > 2
Cc1cn([C@@H]2O[C@H](CO[Si](C)(C)C(C)(C)C)[C@@]3(NS(=O)(=O)C=C3N)[C@H]2O[Si](C)(C)C(C)(C)C)c(=O)[nH]c1=O |  |  |  | 0.33 | > 10 | 0.53 | > 100 | 19.1 | 105 | > 10
Cc1cn([C@@H]2O[C@H](CO[Si](C)(C)C(C)(C)C)[C@@]3(NS(=O)(=O)C=C3N)[C@H]2O[Si](C)(C)C(C)(C)C)c(=O)n(C(=O)OC(C)(C)C)c1=O |  | 5 |  | 0.43 | > 10 | 0.13 |  | 21.2 | 19 | 

— ChEMBL document CHEMBL1140288, “First synthesis and evaluation of the inhibitory effects of aza analogues of TSAO on HIV-1 replication” (J Med Chem, 2005)
